Experimental data reported in ChEMBL document CHEMBL1649446, “Comparative antipneumococcal activities of sulopenem and other drugs” (2009).
In brackets after ≈: the same amount, converted by molar mass.

Columns and labels:
Assay type in all cases: functional
[1] = system: Streptococcus pneumoniae; experiment: Antimicrobial activity against Streptococcus pneumoniae isolate 3681 by agar dilution method
Method in brief: (§1)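 Agar dilution MIC on Mueller-Hinton agar with 5% sheep blood, inocula 10^4 CFU/spot; amoxicillin-clavulanate combined 1:2; S. pneumoniae ATCC 49619 quality control each run.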

[2] = system: Streptococcus pneumoniae; experiment: Antimicrobial activity against Streptococcus pneumoniae isolate 2874 by agar dilution method; method in brief: as §1
[3] = system: Streptococcus pneumoniae; experiment: Antimicrobial activity against Streptococcus pneumoniae isolate 3412 by agar dilution method; method in brief: as §1
[4] = system: Streptococcus pneumoniae; experiment: Antimicrobial activity against Streptococcus pneumoniae isolate 1146 by agar dilution method; method in brief: as §1
[5] = system: Streptococcus pneumoniae; experiment: Antimicrobial activity against Streptococcus pneumoniae isolate 1397 by agar dilution method; method in brief: as §1
[6] = system: Streptococcus pneumoniae; experiment: Antimicrobial activity against Streptococcus pneumoniae isolate 33 by agar dilution method; method in brief: as §1
[7] = system: Streptococcus pneumoniae; experiment: Antimicrobial activity against penicillin-intermediate Streptococcus pneumoniae by agar dilution method
[8] = system: Streptococcus pneumoniae; experiment: Antimicrobial activity against Streptococcus pneumoniae isolate 3791 by agar dilution method; method in brief: as §1
[9] = system: Streptococcus pneumoniae; experiment: Antimicrobial activity against Streptococcus pneumoniae isolate 1564 by agar dilution method
[10] = system: Streptococcus pneumoniae; experiment: Antimicrobial activity against Streptococcus pneumoniae isolate 3346 by agar dilution method
[11] = system: Streptococcus pneumoniae; experiment: Antimicrobial activity against Streptococcus pneumoniae 19A by agar dilution method; method in brief: as §1
[12] = system: Streptococcus pneumoniae; experiment: Antimicrobial activity against Streptococcus pneumoniae 11 by time-kill analysis
Method in brief: (§2)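 Time-kill in cation-adjusted Mueller-Hinton broth with 5% lysed horse blood; inocula 5 × 105 to 5 × 10^6 CFU/ml; drugs at MIC, 2× and 4× MIC; 35°C shaking water bath; viable counts at 0, 3, 6, 12, 24 h. Bactericidal = ≥3 log10 CFU/ml (99.9%) drop from original inoculum; 90%/99%/99.9% killing scored per strain.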

[13] = system: Streptococcus pneumoniae; experiment: Antimicrobial activity against Streptococcus pneumoniae 6 by time-kill analysis; method in brief: as §2
[14] = system: Streptococcus pneumoniae; experiment: Antimicrobial activity against Streptococcus pneumoniae 12 by time-kill analysis; method in brief: as §2
[15] = system: Streptococcus pneumoniae; experiment: Antimicrobial activity against Streptococcus pneumoniae 5 by time-kill analysis
Method in brief: as §2, with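 “12 and” for “12,”, “if” for “=”, “reduction” for “drop”, “90% and 99%” for “90%/99%/99.9%”, “also scored.” for “scored per strain.”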

[16] = system: Streptococcus pneumoniae; experiment: Antimicrobial activity against Streptococcus pneumoniae 2 by time-kill analysis; method in brief: as §2
[17] = system: Streptococcus pneumoniae; experiment: Antimicrobial activity against Streptococcus pneumoniae isolate 1384 by agar dilution method; method in brief: as §1
[18] = system: Streptococcus pneumoniae; experiment: Antimicrobial activity against Streptococcus pneumoniae isolate 3260 by agar dilution method
[19] = system: Streptococcus pneumoniae; experiment: Antimicrobial activity against penicillin-resistant Streptococcus pneumoniae by agar dilution method; method in brief: as §1
[20] = system: Streptococcus pneumoniae; experiment: Antimicrobial activity against Streptococcus pneumoniae 7 by time-kill analysis; method in brief: as §2
[21] = system: Streptococcus pneumoniae; experiment: Antimicrobial activity against Streptococcus pneumoniae isolate 2686 by agar dilution method; method in brief: as §1
[22] = system: Streptococcus pneumoniae; experiment: Antimicrobial activity against Streptococcus pneumoniae 3 by time-kill analysis; method in brief: as §2
[23] = system: Streptococcus pneumoniae; experiment: Antimicrobial activity against Streptococcus pneumoniae isolate 3374 by agar dilution method; method in brief: as §1
[24] = system: Streptococcus pneumoniae; experiment: Antimicrobial activity against Streptococcus pneumoniae isolate 3275 by agar dilution method; method in brief: as §1
[25] = system: Streptococcus pneumoniae; experiment: Antimicrobial activity against Streptococcus pneumoniae 1 by time-kill analysis
Method in brief: as §2, with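 “12 and” for “12,”, “if” for “=”, “reduction” for “drop”, “90% and 99%” for “90%/99%/99.9%”, “also scored.” for “scored per strain.”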

[26] = system: Streptococcus pneumoniae; experiment: Antimicrobial activity against Streptococcus pneumoniae isolate 4747 by agar dilution method; method in brief: as §1
[27] = system: Streptococcus pneumoniae; experiment: Antimicrobial activity against Streptococcus pneumoniae isolate 1147 by agar dilution method; method in brief: as §1
[28] = system: Streptococcus pneumoniae; experiment: Antimicrobial activity against Streptococcus pneumoniae isolate 1424 by agar dilution method; method in brief: as §1
[29] = system: Streptococcus pneumoniae; experiment: Antimicrobial activity against Streptococcus pneumoniae isolate 3458 by agar dilution method
[30] = system: Streptococcus pneumoniae; experiment: Antimicrobial activity against Streptococcus pneumoniae isolate 3282 by agar dilution method
[31] = system: Streptococcus pneumoniae; experiment: Antimicrobial activity against Streptococcus pneumoniae isolate 2880 by agar dilution method; method in brief: as §1
[32] = system: Streptococcus pneumoniae; experiment: Antimicrobial activity against Streptococcus pneumoniae isolate 37 by agar dilution method; method in brief: as §1
[33] = system: Streptococcus pneumoniae; experiment: Antimicrobial activity against Streptococcus pneumoniae isolate 1055 by agar dilution method
[34] = system: Streptococcus pneumoniae; experiment: Antimicrobial activity against Streptococcus pneumoniae isolate 24 by agar dilution method
[35] = system: Streptococcus pneumoniae; experiment: Antimicrobial activity against penicillin-susceptible Streptococcus pneumoniae by agar dilution method
[36] = system: Streptococcus pneumoniae; experiment: Antimicrobial activity against Streptococcus pneumoniae 4 by time-kill analysis; method in brief: as §2
[37] = system: Streptococcus pneumoniae; experiment: Antimicrobial activity against Streptococcus pneumoniae 10 by time-kill analysis; method in brief: as §2
[38] = system: Streptococcus pneumoniae; experiment: Antimicrobial activity against Streptococcus pneumoniae isolate 2688 by agar dilution method; method in brief: as §1
[39] = system: Streptococcus pneumoniae; experiment: Antimicrobial activity against Streptococcus pneumoniae isolate 2617 by agar dilution method; method in brief: as §1
[40] = system: Streptococcus pneumoniae; experiment: Antimicrobial activity against Streptococcus pneumoniae isolate 3481 by agar dilution method; method in brief: as §1
[41] = system: Streptococcus pneumoniae; experiment: Antimicrobial activity against Streptococcus pneumoniae isolate 1394 by agar dilution method
[42] = system: Streptococcus pneumoniae; experiment: Antimicrobial activity against Streptococcus pneumoniae isolate 3263 by agar dilution method
[43] = system: Streptococcus pneumoniae; experiment: Antimicrobial activity against Streptococcus pneumoniae 8 by time-kill analysis; method in brief: as §2
[44] = system: Streptococcus pneumoniae; experiment: Antimicrobial activity against Streptococcus pneumoniae isolate 3455 by agar dilution method
[45] = system: Streptococcus pneumoniae; experiment: Antimicrobial activity against Streptococcus pneumoniae 9 by time-kill analysis
Method in brief: as §2, with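 “12 and” for “12,”, “if” for “=”, “reduction” for “drop”, “90% and 99%” for “90%/99%/99.9%”, “also scored.” for “scored per strain.”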

[46] = system: Streptococcus pneumoniae; experiment: Antimicrobial activity against Streptococcus pneumoniae isolate 3587 by agar dilution method
[47] = system: Streptococcus pneumoniae; experiment: Antimicrobial activity against Streptococcus pneumoniae isolate 4755 by agar dilution method; method in brief: as §1

CO/N=C(\C(=O)N[C@@H]1C(=O)N2C(C(=O)O)=C(COC(N)=O)CS[C@H]12)c1ccco1 [CEFUROXIME]
MIC [1]: 4 µg/mL (≈ 9.43 µM)
MIC [2]: 8 µg/mL (≈ 18.9 µM)
MIC [3]: 4 µg/mL (≈ 9.43 µM)
MIC [4]: 8 µg/mL (≈ 18.9 µM)
MIC [5]: 8 µg/mL (≈ 18.9 µM)
MIC [6]: 4 µg/mL (≈ 9.43 µM)
MIC50 [7]: 0.25 µg/mL (≈ 0.589 µM)
MIC90 [7]: 4 µg/mL (≈ 9.43 µM)
MIC [8]: 8 µg/mL (≈ 18.9 µM)
MIC [9]: 64 µg/mL (≈ 151 µM)
MIC [10]: 4 µg/mL (≈ 9.43 µM)
MIC50 [11]: 8 µg/mL (≈ 18.9 µM)
MIC90 [11]: 16 µg/mL (≈ 37.7 µM)
MIC [12]: 4 µg/mL (≈ 9.43 µM)
MIC [13]: 0.5 µg/mL (≈ 1.18 µM)
MIC [14]: 4 µg/mL (≈ 9.43 µM)
MIC [15]: 16 µg/mL (≈ 37.7 µM)
MIC [16]: 0.016 µg/mL (≈ 0.0377 µM)
MIC [17]: 4 µg/mL (≈ 9.43 µM)
MIC [18]: 4 µg/mL (≈ 9.43 µM)
MIC50 [19]: 4 µg/mL (≈ 9.43 µM)
MIC90 [19]: 16 µg/mL (≈ 37.7 µM)
MIC [20]: 4 µg/mL (≈ 9.43 µM)
MIC [21]: 16 µg/mL (≈ 37.7 µM)
MIC [22]: 1 µg/mL (≈ 2.36 µM)
MIC [23]: 8 µg/mL (≈ 18.9 µM)
MIC [24]: 2 µg/mL (≈ 4.71 µM)
MIC [25]: 0.03 µg/mL (≈ 0.0707 µM)
MIC [26]: 8 µg/mL (≈ 18.9 µM)
MIC [27]: 8 µg/mL (≈ 18.9 µM)
MIC [28]: 16 µg/mL (≈ 37.7 µM)
MIC [29]: 8 µg/mL (≈ 18.9 µM)
MIC [30]: 4 µg/mL (≈ 9.43 µM)
MIC [31]: 4 µg/mL (≈ 9.43 µM)
MIC [32]: 4 µg/mL (≈ 9.43 µM)
MIC [33]: 4 µg/mL (≈ 9.43 µM)
MIC [34]: 2 µg/mL (≈ 4.71 µM)
MIC50 [35]: 0.03 µg/mL (≈ 0.0707 µM)
MIC90 [35]: 0.125 µg/mL (≈ 0.295 µM)
MIC [36]: 16 µg/mL (≈ 37.7 µM)
MIC [37]: 0.25 µg/mL (≈ 0.589 µM)
MIC [38]: 32 µg/mL (≈ 75.4 µM)
MIC [39]: 4 µg/mL (≈ 9.43 µM)
MIC [40]: 8 µg/mL (≈ 18.9 µM)
MIC [41]: 16 µg/mL (≈ 37.7 µM)
MIC [42]: 4 µg/mL (≈ 9.43 µM)
MIC [43]: 8 µg/mL (≈ 18.9 µM)
MIC [44]: 4 µg/mL (≈ 9.43 µM)
MIC [45]: 0.25 µg/mL (≈ 0.589 µM)
MIC [46]: 8 µg/mL (≈ 18.9 µM)
MIC [47]: 8 µg/mL (≈ 18.9 µM)

CC[C@H]1OC(=O)[C@H](C)[C@@H](O[C@H]2C[C@@](C)(OC)[C@@H](O)[C@H](C)O2)[C@H](C)[C@@H](O[C@@H]2O[C@H](C)C[C@H](N(C)C)[C@H]2O)[C@](C)(O)C[C@@H](C)CN(C)[C@H](C)[C@@H](O)[C@]1(C)O [AZITHROMYCIN]
MIC [1]: 0.125 µg/mL (≈ 0.167 µM)
MIC [2]: > 64 µg/mL
MIC [3]: > 64 µg/mL
MIC [4]: 2 µg/mL (≈ 2.67 µM)
MIC [5]: > 64 µg/mL
MIC [6]: 0.125 µg/mL (≈ 0.167 µM)
MIC50 [7]: 2 µg/mL (≈ 2.67 µM)
MIC90 [7]: > 64 µg/mL
MIC [8]: > 64 µg/mL
MIC [9]: > 64 µg/mL
MIC [10]: > 64 µg/mL
MIC50 [11]: > 64 µg/mL
MIC90 [11]: > 64 µg/mL
MIC [12]: > 64 µg/mL
MIC [13]: 0.06 µg/mL (≈ 0.0801 µM)
MIC [14]: 0.12 µg/mL (≈ 0.16 µM)
MIC [15]: > 64 µg/mL
MIC [16]: 0.06 µg/mL (≈ 0.0801 µM)
MIC [17]: > 64 µg/mL
MIC [18]: > 64 µg/mL
MIC50 [19]: 0.125 µg/mL (≈ 0.167 µM)
MIC [20]: > 64 µg/mL
MIC [21]: > 64 µg/mL
MIC [22]: 4 µg/mL (≈ 5.34 µM)
MIC [23]: > 64 µg/mL
MIC [24]: > 64 µg/mL
MIC [25]: > 64 µg/mL
MIC [26]: > 64 µg/mL
MIC [27]: 2 µg/mL (≈ 2.67 µM)
MIC [28]: > 64 µg/mL
MIC [29]: > 64 µg/mL
MIC [30]: > 64 µg/mL
MIC [31]: > 64 µg/mL
MIC [32]: > 64 µg/mL
MIC [33]: > 64 µg/mL
MIC [34]: > 64 µg/mL
MIC50 [35]: 2 µg/mL (≈ 2.67 µM)
MIC90 [35]: > 64 µg/mL
MIC [36]: 0.06 µg/mL (≈ 0.0801 µM)
MIC [37]: 0.03 µg/mL (≈ 0.0401 µM)
MIC [38]: > 64 µg/mL
MIC [39]: 0.125 µg/mL (≈ 0.167 µM)
MIC [40]: > 64 µg/mL
MIC [41]: > 64 µg/mL
MIC [42]: > 64 µg/mL
MIC [43]: 4 µg/mL (≈ 5.34 µM)
MIC [44]: > 64 µg/mL
MIC [45]: 0.06 µg/mL (≈ 0.0801 µM)
MIC [46]: > 64 µg/mL
MIC [47]: > 64 µg/mL
